Active and inactive are the calls of the source. The rule behind the calls is not given here.
Experiments:
[1] = Antiproliferative activity against mouse P388D1 cells after 48 hrs by sulforhodamine B assay; format: functional, cell-based; details: P388D1, 48 h
[2] = test system: HT-1080; assay: Antiproliferative activity against human HT1080 cells after 48 hrs by sulforhodamine B assay; format: functional, cell-based; details: HT-1080, 48 h
[3] = test system: CCRF-CEM; assay: Antiproliferative activity against human CEM cells after 48 hrs by sulforhodamine B assay; format: functional, cell-based
[4] = test system: CHO-TAX 5-6; assay: Antiproliferative activity against paclitaxel-resistant CHO-TAX 5-6 cells after 48 hrs by sulforhodamine B assay; format: functional, cell-based; details: Cricetulus griseus, CHO-TAX 5-6, 48 h
[5] = Antiproliferative activity against mouse B16F0 cells after 48 hrs by sulforhodamine B assay; format: functional, cell-based; details: B16F0, 48 h
[6] = test system: CHO-VV 3-2; assay: Antiproliferative activity against colchicine- and vinblastine-resistant CHO-VV 3-2 cells after 48 hrs by sulforhodamine B assay; details: Cricetulus griseus, CHO-VV 3-2, 48 h
[7] = test system: CHO; assay: Antiproliferative activity against CHO cells after 48 hrs by sulforhodamine B assay; format: functional, cell-based; details: Cricetulus griseus
[8] = test system: L1210; assay: Antiproliferative activity against mouse L1210 cells after 48 hrs by sulforhodamine B assay; format: functional, cell-based; details: L1210, 48 h
[9] = test system: SK-OV-3; assay: Antiproliferative activity against human SKOV3 cells after 48 hrs by sulforhodamine B assay; format: functional, cell-based; details: SK-OV-3, 48 h
[10] = test system: K562; assay: Antiproliferative activity against human K562 cells after 48 hrs by sulforhodamine B assay; format: functional, cell-based; details: K562, 48 h
[11] = test system: DU-145; assay: Antiproliferative activity against human DU145 cells after 48 hrs by sulforhodamine B assay; format: functional, cell-based; details: DU-145, 48 h
[12] = Antiproliferative activity against multidrug-resistant human CEM/VLB cells after 48 hrs by sulforhodamine B assay; format: functional
[13] = test system: CHO-TAX 5-6; assay: Resistant ratio of IC50 for paclitaxel-resistant CHO-TAX 5-6 cells to IC50 for CHO cells; format: functional, Cricetulus griseus
Method in brief: (§1)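 Ratio of the IC50 in the resistant line (CEM-VLB, CHO-TAX 5-6 or CHO-VV 3-2) to the IC50 in its parental line (CEM or CHO).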

[14] = test system: CEM-VLB; assay: Resistant ratio of IC50 for multidrug-resistant human CEM-VLB cells to IC50 for human CEM cells; format: functional; method in brief: as §1
[15] = test system: M21; assay: Cell cycle arrest in human M21 cells assessed as accumulation at S phase at 5 times IC50 after 24 hrs using propidium iodide staining by flow cytometric analysis (reference value: 30%); format: functional
[16] = test system: M21; assay: Cell cycle arrest in human M21 cells assessed as accumulation at G0/G1 phase at 5 times IC50 after 24 hrs using propidium iodide staining by flow cytometric analysis (reference value: 61%); format: functional
[17] = test system: HT-29; assay: Antiproliferative activity against human HT-29 cells after 48 hrs by sulforhodamine B assay; format: functional, cell-based; details: HT-29, 48 h
[18] = test system: M21; assay: Antiproliferative activity against human M21 cells after 48 hrs by sulforhodamine B assay; format: functional, cell-based; details: M21, 48 h
[19] = test system: M21; assay: Disruption of cytoskeleton microtubule structure of human M21 cells at 5 times IC50 after 16 hrs by indirect immunofluorescence assay; format: functional, cell-based
Method in brief: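 Fixed in 3.7% formaldehyde, permeabilized with saponin, and stained with anti-β-tubulin (TUB 2.1), Alexa-488 secondary and DAPI. Microtubule structure scored by fluorescence microscopy.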

[20] = Toxicity against fertilized chicken embryo assessed as mortality at 3 ug per egg, iv by CAM assay; format: organism-based, Gallus gallus; details: in vivo, read-out: Activity
Method in brief: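 Fertilized chicken eggs incubated 10 days with automatic turning, then static. HT-1080 cells (3.5 × 10^5 cells/egg) grafted onto exposed CAM. On day 11, drug in DMSO diluted into cremophor/ethanol/PBS (6.25/6.25/87.5 v/v) excipient, DMSO below 0.5%, 100 μL injected iv into 10-12 eggs. Eggs incubated to day 17, dead embryos counted. Untreated eggs used for normalization. Two independent experiments, at least 10 eggs each.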

[21] = test system: MDA-MB-231; assay: Displacement of N,N'-ethylenebis(iodoacetamide) from colchicine-binding site of beta-tubulin in human MDA-MB-231 cells at 1000 times IC50 preincubated for after 2 hrs before N,N'-ethylenebis(iodoacetamide) addition measured after 1.5 hrs by chemiluminescence assay; format: cell-based
Method in brief: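 EBI (100 μM final) added for 1.5 h at 37 °C; controls received 0.5% DMSO. Lysates (20 μg protein) run on 10% SDS-PAGE and blotted with anti-β-tubulin (TUB 2.1). β-tubulin–EBI adduct band detected by ECL.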

[22] = test system: HT-1080; assay: Antivasculogenic activity against human HT1080 cells xenografted in chicken chorioallantoic membrane assessed as inhibition of tumor growth at 3 ug per egg, iv measured on day 14 by CAM assay; format: functional; design: scale not given: the % may be the effect or the level left
[23] = test system: MDA-MB-231; assay: Antiproliferative activity against human MDA-MB-231 cells after 48 hrs by sulforhodamine B assay; format: functional, cell-based; details: MDA-MB-231, 48 h
[24] = test system: M21; assay: Cell cycle arrest in human M21 cells assessed as accumulation at G2/M phase at 5 times IC50 after 24 hrs using propidium iodide staining by flow cytometric analysis (reference value: 9%); format: functional
[25] = test system: MCF7; assay: Antiproliferative activity against human MCF7 cells after 48 hrs by sulforhodamine B assay; format: functional, cell-based; details: MCF7, 48 h

SMILES	IC50 [17] [nM]	IC50 [25] [nM]	Activity [15] [%]	Activity [16] [%]	IC50 [18] [nM]	Activity [19]	inhibition [21]	Activity [24] [%]	also measured
CC(=O)O[C@H]1C(=O)[C@@]2(C)[C@H]([C@H](OC(=O)c3ccccc3)[C@]3(O)C[C@H](OC(=O)[C@H](O)[C@@H](NC(=O)c4ccccc4)c4ccccc4)C(C)=C1C3(C)C)[C@]1(OC(C)=O)CO[C@@H]1C[C@@H]2O [PACLITAXEL]									IC50 [1]: 35 nM; IC50 [2]: 0.15 nM; IC50 [3]: 0.27 nM; IC50 [4]: 520 nM; IC50 [5]: 28 nM; IC50 [6]: 140 nM; IC50 [7]: 170 nM; IC50 [8]: 0.4 nM; IC50 [9]: 2.6 nM; IC50 [10]: 0.71 nM; IC50 [11]: 1.3 nM
COc1cc(OC)cc(OS(=O)(=O)c2ccc(N3CCNC3=O)cc2)c1	8	10	24	1	4.3	Active	Active	75	IC50 [12]: 9.2 nM; Ratio IC50 [13]: 0.71; Ratio IC50 [14]: 1.3; IC50 [1]: 7.8 nM; IC50 [2]: 8.2 nM; IC50 [3]: 7.1 nM; IC50 [4]: 5.2 nM; IC50 [5]: 25 nM; IC50 [6]: 15 nM; IC50 [7]: 7.3 nM; IC50 [8]: 6.4 nM; mortality [20]: 10%; IC50 [9]: 6.8 nM; Activity [22]: 56%; IC50 [23]: 14 nM; IC50 [10]: 7.5 nM; IC50 [11]: 25 nM
O=C1NCCN1c1ccc(S(=O)(=O)Oc2cccc(Cl)c2)cc1	15	13	19	2	9.2	Active	Active	79	IC50 [12]: 20 nM; Ratio IC50 [13]: 0.52; Ratio IC50 [14]: 1.2; IC50 [1]: 19 nM; IC50 [2]: 19 nM; IC50 [3]: 17 nM; IC50 [4]: 9.3 nM; IC50 [5]: 46 nM; IC50 [6]: 20 nM; IC50 [7]: 18 nM; IC50 [8]: 17 nM; mortality [20]: 0%; IC50 [9]: 22 nM; Activity [22]: 46%; IC50 [23]: 45 nM; IC50 [10]: 16 nM; IC50 [11]: 58 nM
CC[C@]1(O)C[C@@H]2CN(CCc3c([nH]c4ccccc34)[C@@](C(=O)OC)(c3cc4c(cc3OC)N(C)[C@H]3[C@@](O)(C(=O)OC)[C@H](OC(C)=O)[C@]5(CC)C=CCN6CC[C@]43[C@@H]65)C2)C1 [VINBLASTINE]									IC50 [12]: 600 nM; Ratio IC50 [13]: 0.41; Ratio IC50 [14]: 1579; IC50 [1]: 1.8 nM; IC50 [2]: 0.099 nM; IC50 [3]: 0.38 nM; IC50 [4]: 6.9 nM; IC50 [5]: 0.099 nM; IC50 [6]: 66 nM; IC50 [7]: 17 nM; IC50 [8]: 0.16 nM; IC50 [9]: 0.039 nM; IC50 [23]: 0.12 nM; IC50 [10]: 0.36 nM; IC50 [11]: 0.063 nM
CCCOc1ccc(OS(=O)(=O)c2ccc(N3CCNC3=O)cc2)cc1	110	140	6	0	96	Active	Active	94	
Cc1cc(OS(=O)(=O)c2ccc(N3CCNC3=O)cc2)cc(C)c1C	34	49	0	0	15	Active	Active	99	
COc1cc2c(c(OC)c1OC)-c1ccc(OC)c(=O)cc1[C@@H](NC(C)=O)CC2 [COLCHICINE]									IC50 [12]: 360 nM; IC50 [1]: 28 nM; IC50 [2]: 1.1 nM; IC50 [3]: 7.9 nM; IC50 [4]: 140 nM; IC50 [5]: 13 nM; IC50 [6]: 620 nM; IC50 [7]: 220 nM; IC50 [8]: 6.9 nM; IC50 [9]: 2.1 nM; IC50 [23]: 2.9 nM; IC50 [10]: 6.8 nM
O=C1NCCN1c1ccc(S(=O)(=O)Oc2ccccc2F)cc1	51	61	34	18	34	Active	Active	48	
O=C1NCCN1c1ccc(S(=O)(=O)Oc2ccccc2Cl)cc1	66	73	15	2	45	Active	Active	83	
O=C1NCCN1c1ccc(S(=O)(=O)Oc2cc(F)cc(F)c2)cc1	36	47	29	12	15	Active	Active	59	
O=C1NCCN1c1ccc(S(=O)(=O)Oc2cc(F)c(F)c(F)c2)cc1	73	91	31	4	43	Active	Active	65	
Cc1ccccc1OS(=O)(=O)c1ccc(N2CCNC2=O)cc1	33	30	15	11	26	Active	Active	74	

Continued, in another order:

IC50 [17] [nM]	IC50 [25] [nM]	SMILES	Activity [15] [%]	Activity [16] [%]	IC50 [18] [nM]	Activity [19]	inhibition [21]	Activity [24] [%]	also measured
34	51	CCCc1cccc(OS(=O)(=O)c2ccc(N3CCNC3=O)cc2)c1	25	2	27	Active	Active	73	
42	66	Cc1cc(C)c(OS(=O)(=O)c2ccc(N3CCNC3=O)cc2)cc1C	20	1	41	Active	Active	79	
32	47	Cc1cc(C)cc(OS(=O)(=O)c2ccc(N3CCNC3=O)cc2)c1	26	7	16	Active	Active	67	
67	88	COc1ccc(OS(=O)(=O)c2ccc(N3CCNC3=O)cc2)cc1OC	19	1	45	Active	Active	80	
120	150	Cc1ccc(OS(=O)(=O)c2ccc(N3CCNC3=O)cc2)cc1	13	32	93	Active	inactive	55	
76	57	Cc1cccc(OS(=O)(=O)c2ccc(N3CCNC3=O)cc2)c1	0	1	54	Active	Active	99	
87	88	O=C1NCCN1c1ccc(S(=O)(=O)Oc2ccc(Cl)cc2)cc1	0	0	58	Active	Active	100	

Reference: ChEMBL document CHEMBL1799919, “Design, synthesis, biological evaluation, and structure-activity relationships of substituted phenyl 4-(2-oxoimidazolidin-1-yl)benzenesulfonates as new tubulin inhibitors mimicking combretastatin A-4” (J Med Chem, 2011)
